pIC50: −log10 of the molar value. Active and inactive are the calls of the source. The rule behind the calls is not given here.
Legend:
CCRF-CEM = test: Growth inhibition of human CCRF-CEM cells; assay type: functional
Method in brief: (§1)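 NCI-60 cell lines grown in RPMI 1640 with 5% FBS and 2 mM L-glutamine, plated at 5,000–40,000 cells/well and preincubated 24 h. Time-zero plates were TCA-fixed. Drug was given at five concentrations (10-fold or ½-log dilutions from DMSO stock) for 48 h at 37°C. Cells were TCA-fixed, stained with SRB, and read at 515 nm. GI50 is where [(Ti−Tz)/(C−Tz)]×100 = 50.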

HL-60(TB) = test: Growth inhibition of human HL-60(TB) cells; assay type: functional; method in brief: as §1
K562 = test: Growth inhibition of human K562 cells; assay type: functional; method in brief: as §1
MOLT-4 = test: Growth inhibition of human MOLT4 cells; assay type: functional; method in brief: as §1
[1] = Growth inhibition of human […] cells; assay type: functional; method in brief: as §1
SR = test: Growth inhibition of human SR cells; assay type: functional
Method in brief: (§2)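 NCI-60 panel SRB assay. Cells in RPMI 1640 with 5% FBS and 2 mM L-glutamine, plated at 5,000-40,000 cells/well and grown 24 h before dosing; time-zero plates TCA-fixed. Five concentrations (10-fold or ½ log dilutions, from DMSO stock) applied for 48 h at 37°C. TCA fixation (16% final for suspension cells), SRB stain, absorbance 515 nm; GI50 from net protein increase versus control.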

A549 = test: Growth inhibition of human A549 cells; assay type: functional; method in brief: as §1
EKVX = test: Growth inhibition of human EKVX cells; assay type: functional; method in brief: as §1
HOP-62 = test: Growth inhibition of human HOP62 cells; assay type: functional; method in brief: as §1
HOP-92 = test: Growth inhibition of human HOP92 cells; assay type: functional; method in brief: as §1
NCI-H226 = test: Growth inhibition of human NCI-H226 cells; assay type: functional; method in brief: as §1
NCI-H23 = test: Growth inhibition of human NCI-H23 cells; assay type: functional; method in brief: as §1
NCI-H322M = test: Growth inhibition of human NCI-H322M cells; assay type: functional; method in brief: as §1
NCI-H460 [2] = test: Growth inhibition of human NCI-H460 cells; assay type: functional; method in brief: as §1
NCI-H522 = test: Growth inhibition of human NCI-H522 cells; assay type: functional; method in brief: as §1
COLO 205 = test: Growth inhibition of human COLO205 cells; assay type: functional; method in brief: as §1
HCC 2998 = test: Growth inhibition of human HCC2998 cells; assay type: functional; method in brief: as §1
HCT-116 = test: Growth inhibition of human HCT116 cells; assay type: functional; method in brief: as §1
HCT-15 = test: Growth inhibition of human HCT15 cells; assay type: functional; method in brief: as §1
HT-29 = test: Growth inhibition of human HT-29 cells; assay type: functional; method in brief: as §1
KM12 = test: Growth inhibition of human KM12 cells; assay type: functional; method in brief: as §1
SW-620 = test: Growth inhibition of human SW620 cells; assay type: functional; method in brief: as §2
SF-268 = test: Growth inhibition of human SF268 cells; assay type: functional; method in brief: as §1
SF-295 = test: Growth inhibition of human SF295 cells; assay type: functional; method in brief: as §1
SF-539 = test: Growth inhibition of human SF539 cells; assay type: functional; method in brief: as §1
SNB-19 = test: Growth inhibition of human SNB19 cells; assay type: functional; method in brief: as §2
SNB-75 = test: Growth inhibition of human SNB75 cells; assay type: functional; method in brief: as §2
U-251 = test: Growth inhibition of human U251 cells; assay type: functional; method in brief: as §2
M14 = test: Growth inhibition of human M14 cells; assay type: functional; method in brief: as §1
Malme-3M = test: Growth inhibition of human MALME-3M cells; assay type: functional; method in brief: as §1
SK-MEL-2 = test: Growth inhibition of human SK-MEL-2 cells; assay type: functional; method in brief: as §1
SK-MEL-28 = test: Growth inhibition of human SK-MEL-28 cells; assay type: functional; method in brief: as §2
SK-MEL-5 = test: Growth inhibition of human SK-MEL-5 cells; assay type: functional; method in brief: as §2
UACC-257 = test: Growth inhibition of human UACC257 cells; assay type: functional; method in brief: as §2
UACC-62 = test: Growth inhibition of human UACC62 cells; assay type: functional; method in brief: as §2
IGROV-1 = test: Growth inhibition of human IGROV1 cells; assay type: functional; method in brief: as §1
OVCAR-3 = test: Growth inhibition of human OVCAR3 cells; assay type: functional; method in brief: as §1
OVCAR-4 = test: Growth inhibition of human OVCAR4 cells; assay type: functional; method in brief: as §1
OVCAR-5 = test: Growth inhibition of human OVCAR5 cells; assay type: functional; method in brief: as §1
OVCAR-8 = test: Growth inhibition of human OVCAR8 cells; assay type: functional; method in brief: as §1
SK-OV-3 = test: Growth inhibition of human SKOV3 cells; assay type: functional; method in brief: as §2
786-0 = test: Growth inhibition of human 786-0 cells; assay type: functional; method in brief: as §1
A498 = test: Growth inhibition of human A498 cells; assay type: functional; method in brief: as §1
ACHN = test: Growth inhibition of human ACHN cells; assay type: functional; method in brief: as §1
CAKI-1 = test: Growth inhibition of human Caki1 cells; assay type: functional; method in brief: as §1
RXF 393 = test: Growth inhibition of human RXF393 cells; assay type: functional; method in brief: as §1
SN12C = test: Growth inhibition of human SN12C cells; assay type: functional; method in brief: as §2
TK-10 = test: Growth inhibition of human TK10 cells; assay type: functional; method in brief: as §2
UO-31 = test: Growth inhibition of human UO31 cells; assay type: functional; method in brief: as §2
PC-3 = test: Growth inhibition of human PC3 cells; assay type: functional; method in brief: as §1
DU-145 = test: Growth inhibition of human DU145 cells; assay type: functional; method in brief: as §1
MCF7 = test: Growth inhibition of human MCF7 cells; assay type: functional; method in brief: as §1
NCI/ADR-RES = test: Growth inhibition of human NCI/ADR-RES cells; assay type: functional; method in brief: as §1
MDA-MB-231 = test: Growth inhibition of human MDA-MB-231 cells; assay type: functional; method in brief: as §1
[3] = Growth inhibition of human Hs 578T cells; assay type: functional; method in brief: as §1
MDA-MB-435 = test: Growth inhibition of human MDA-MB-435 cells; assay type: functional; method in brief: as §1
MDA-N = test: Growth inhibition of human MDA-N cells; assay type: functional; method in brief: as §1
BT-549 = test: Growth inhibition of human BT549 cells; assay type: functional; method in brief: as §1
T47D = test: Growth inhibition of human T47D cells; assay type: functional; method in brief: as §2
[4] = Growth inhibition of human NCI60 cells; assay type: functional; method in brief: as §1
NCI-H460 [5] = test: Cytotoxicity against human NCI-H460 cells assessed as cell death at 50 nM after 12 hrs by Hoechst-33342 staining and propidium iodide staining; assay type: functional, cell-based; conditions: NCI-H460, 12 h
Method in brief: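 NCI-H460 cells were seeded at 50,000 cells/well for 12 h, then exposed 12 h in serum-free medium (DMSO <0.1%). Cells were stained with Hoechst 33342 (10 µg/ml) and propidium iodide (20 µg/ml) for 30 min at 37°C. Condensed or fragmented nuclei were scored by fluorescence microscopy, and apoptotic index = apoptotic/total nuclei ×100. Duplicate wells, ≥3 runs (N = 6).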

NCI-H460 [6] = test: Induction of apoptosis human NCI-H460 cells assessed as cellular degradation at 50 nM after 12 hrs by Hoechst-33342 staining; assay type: functional
Method in brief: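 NCI-H460 seeded 50,000 cells/well for 12 h, then exposed 12 h in serum-free medium (DMSO <0.1%). Stained 30 min at 37°C with 10 µg/ml Hoechst 33342 plus 20 µg/ml propidium iodide. Condensed or fragmented nuclei scored by fluorescence microscopy; apoptotic index = apoptotic/total nuclei ×100. 2 replicate wells, ≥3 runs (N = 6).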

LOX IMVI = test: Growth inhibition of human LOXIMVI cells; assay type: functional; method in brief: as §1

## C[C@@H]1O[C@@H](O[C@H]2CC[C@@]3(C)[C@H](CC[C@@H]4[C@@H]3CC[C@]3(C)[C@@H](C5=CC(=O)OC5)CC[C@]43O)C2)[C@H](O)[C@H](O)[C@H]1O
CCRF-CEM
  GI50: < 10 nM
HL-60(TB)
  GI50: < 10 nM
K562
  GI50: < 10 nM
MOLT-4
  GI50: < 10 nM
[1]
  GI50: < 10 nM
SR
  GI50: < 10 nM
A549
  GI50: < 10 nM
EKVX
  GI50: < 10 nM
HOP-62
  GI50: < 10 nM
HOP-92
  GI50: < 10 nM
NCI-H226
  GI50: < 10 nM
NCI-H23
  GI50: < 10 nM
NCI-H322M
  GI50: < 10 nM
NCI-H460 [2]
  GI50: < 10 nM
NCI-H522
  GI50: < 10 nM
COLO 205
  GI50: < 10 nM
HCC 2998
  GI50: < 10 nM
HCT-116
  GI50: < 10 nM
HCT-15
  GI50: < 10 nM
HT-29
  GI50: < 10 nM
KM12
  GI50: < 10 nM
SW-620
  GI50: < 10 nM
SF-268
  GI50: < 10 nM
SF-295
  GI50: < 10 nM
SF-539
  GI50: < 10 nM
SNB-19
  GI50: < 10 nM
SNB-75
  GI50: < 10 nM
U-251
  GI50: < 10 nM
M14
  GI50: < 10 nM
Malme-3M
  GI50: < 10 nM
SK-MEL-2
  GI50: < 10 nM
SK-MEL-28
  GI50: < 10 nM
SK-MEL-5
  GI50: < 10 nM
UACC-257
  GI50: < 10 nM
UACC-62
  GI50: < 10 nM
IGROV-1
  GI50: < 10 nM
OVCAR-3
  GI50: < 10 nM
OVCAR-4
  GI50: < 10 nM
OVCAR-5
  GI50: < 10 nM
OVCAR-8
  GI50: < 10 nM
SK-OV-3
  GI50: < 10 nM
786-0
  GI50: < 10 nM
A498
  GI50: < 10 nM
ACHN
  GI50: < 10 nM
CAKI-1
  GI50: < 10 nM
RXF 393
  GI50: < 10 nM
SN12C
  GI50: < 10 nM
TK-10
  GI50: < 10 nM
UO-31
  GI50: < 10 nM
PC-3
  GI50: < 10 nM
DU-145
  GI50: < 10 nM
MCF7
  GI50: < 10 nM
NCI/ADR-RES
  GI50: < 10 nM
MDA-MB-231
  GI50: < 10 nM
[3]
  GI50: < 10 nM
MDA-MB-435
  GI50: < 10 nM
MDA-N
  GI50: < 10 nM
BT-549
  GI50: < 10 nM
T47D
  GI50: < 10 nM
[4]
  GI50: 1 nM
NCI-H460 [5]
  pIC50: 7.33
NCI-H460 [6]
  Activity: Active
NCI-H460 [6]; record 2
  Activity: 45.8%
LOX IMVI
  GI50: < 10 nM
